High-throughput results deposited in PubChem by Broad Institute.
Sampled rows, rich in hits. Any-hit rate of the full collection: about 0.61%.
E-selectin induc: induces E-selectin expression in human endothelial cells. P16581. HUVEC E-selectin immunofluorescence imaging; normalized: neutral wells 0, TNF-alpha wells 100. activation, % at 7.58 µM. actives 0.37% (n = 260,000). AID 686992;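 active means mean E-selectin-positive cell signal at least 10% of the positive control, reached in at least 60% of replicates, without over 20% cell loss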
Target sequence (P16581 whole entry, looked up): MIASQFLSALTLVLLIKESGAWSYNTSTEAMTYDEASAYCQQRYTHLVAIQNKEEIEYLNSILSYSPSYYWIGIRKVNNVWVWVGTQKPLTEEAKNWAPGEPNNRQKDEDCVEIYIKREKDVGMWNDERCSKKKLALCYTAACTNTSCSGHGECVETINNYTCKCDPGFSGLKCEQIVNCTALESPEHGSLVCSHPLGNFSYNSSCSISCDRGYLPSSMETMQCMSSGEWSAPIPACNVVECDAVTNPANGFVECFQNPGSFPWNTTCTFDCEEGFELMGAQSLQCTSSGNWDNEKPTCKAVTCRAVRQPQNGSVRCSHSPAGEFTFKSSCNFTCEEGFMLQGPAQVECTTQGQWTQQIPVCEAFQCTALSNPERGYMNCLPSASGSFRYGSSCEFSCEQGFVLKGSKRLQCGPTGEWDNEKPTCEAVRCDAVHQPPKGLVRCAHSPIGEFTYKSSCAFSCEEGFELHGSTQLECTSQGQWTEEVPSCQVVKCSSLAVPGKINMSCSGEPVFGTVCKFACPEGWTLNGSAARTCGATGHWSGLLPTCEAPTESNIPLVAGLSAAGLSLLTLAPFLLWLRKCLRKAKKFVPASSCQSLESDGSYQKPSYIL
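Test system: HUVEC; input: 3,000 HUVEC/well; measured by: immunofluorescence imaging; read-out: % PE-positive cells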
F508del corr: CFTR F508del correction in bronchial cells; CFBE cells, YFP halide quenching; stimulated with forskolin plus potentiator P3; % fluorescence drop versus neutral controls; activity (quench increase), % at 7.58 µM; actives 0.36% (n = 350,000);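 active means mean added fluorescence quench of at least 8% versus neutral control, with both replicates also reaching 8%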;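 further: cells transiently co-express mutant CFTR-F508del with the halide-sensitive YFP; corrector assay measuring rescue of mutant channel to the surface after 24 h compound exposure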
Xi reactivation: X-chromosome reactivation activator. XiGFP mouse fibroblasts, % GFP-positive cells imaging, 3 d; cells co-treated with 5-aza-dC sensitizer; scaled so ellipticine positive control = 100%. activation, % at 7.58 µM. actives 0.055% (n = 360,000);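 active means mean normalized replicate activation at least 10% and every replicate at or above 10%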;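 further: 0% = median of on-plate neutral control wells and 100% = ellipticine 6 µM median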
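System: 68-5-11 XiGFP fibroblast line | Buffer or medium: DMEM containing 5-aza-dC | Compound: Single point | Times: Compounds 3 days, fix/stain 15 min at room temperature | Benchmarks: Positive control ellipticine, 6 µM final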
* marks the source's active call; other numbers are inactive results; x = no result shown.

SMILES	E-selectin induc	F508del corr	Xi reactivation
O=C(/C=C/c1ccc(Br)cc1)c1ccc(NC2=NCCCS2)cc1	2	1	0
O=S(=O)(Nc1cc(Sc2cccc3cccnc23)c(O)c2ccccc12)c1ccccc1	x	26*	53*
CCOC(=O)c1sc(NC(=O)c2c(CC)noc2C)nc1C	0	14*	1
CNC[C@@H]1Oc2ccc(NS(C)(=O)=O)cc2CC(=O)N(C)C[C@H]1C	x	x	0
C[C@@H]1CN([C@@H](C)CO)C(=O)c2cc(NC(=O)Cc3ccccc3)ccc2O[C@@H]1CN(C)S(=O)(=O)c1ccc(Cl)cc1	-14	1	0
C[C@@H]1CN([C@H](C)CO)C(=O)c2cc(NS(C)(=O)=O)ccc2O[C@@H]1CN(C)C(=O)Nc1ccccc1	82*	-1	0
OC[C@H]1[C@H](c2ccc(C#CC3(O)CCCC3)cc2)[C@H]2CN(Cc3ccccc3F)CCCCN21	-1	8.9*	0
O=C(C1CCC1)N1CC[C@@H]2[C@@H](CO)Nc3ccc(C#Cc4ccc(F)cc4)cc3[C@@H]21	38*	4	0
COc1cc(C2C3=C(COC3=O)Oc3cc4c(cc32)OCO4)cc(OC)c1OC (centres undefined)	1	2	0
C[C@H]1CN([C@@H](C)CO)S(=O)(=O)c2ccc(-c3ccc(F)cc3)cc2O[C@@H]1CN(C)C(=O)Nc1ccc(F)cc1	1	-6	0
COc1cccc(N2CCN(C(=O)c3cn(Cc4ccccc4)nc3-c3cccnc3)CC2)c1	-1	15*	1
CC(=O)Nc1ccc(-c2csc(NC(=O)CN3C(=O)NC4(CCCC4)C3=O)n2)cc1	x	8.1*	0
C[C@H](CO)N1C[C@H](C)[C@H](CN(C)S(=O)(=O)c2ccccc2)Oc2c(NC(=O)C3CC3)cccc2C1=O	0	-2	0
COC(=O)c1noc(C)c1-c1ccnn1C(=O)c1ccc(C)cc1	29*	1	0
COc1ccc(S(=O)(=O)Nc2ccc3c(c2)C(=O)N([C@@H](C)CO)C[C@@H](C)[C@H](CN(C)C(=O)Nc2ccc4c(c2)OCO4)O3)cc1	0	2	-1
COCCNC(=O)C[C@@H]1C[C@H]2c3cc(NC(=O)Nc4ccc(C(F)(F)F)cc4)ccc3O[C@H]2[C@@H](CO)O1	0	-3	0
COc1cccc(CNC(=O)CN2C(=O)COc3ccc(S(=O)(=O)N4CCCCCC4)cc32)c1	43*	-1	0
Cn1c(SCc2ccc(Cl)cc2)nnc1C1CC1	x	0	0
O=C(COC(=O)COc1ccccc1)NCCc1ccccc1	0	-1	0
Cc1ccc(S(=O)(=O)N2CC[C@@H]3[C@@H](CO)Nc4ccc(-c5ccc(C#N)cc5)cc4[C@@H]32)cc1	0	0	0
C[C@H](CO)N1C[C@H](C)[C@@H](CN(C)S(=O)(=O)c2ccc(Cl)cc2)Oc2c(NC(=O)C3CCCCC3)cccc2C1=O	-9	0	0
O=C1NC(=Nc2cccnc2)S/C1=C/c1ccc(F)cc1	x	14*	0
Cc1onc(-c2ccccc2)c1-c1ccnn1C(=O)NC(C)C	x	-3	0
COc1cccc(NC(=O)C(=O)c2cn(CC(=O)N3CCCC3)c3ccccc23)c1	x	-2	0
C[C@H]1CN([C@@H](C)CO)C(=O)c2cc(Br)cnc2O[C@@H]1CN(C)C(=O)CN(C)C	1	0	0
SMILES	E-selectin induc	F508del corr	Xi reactivation
C=CCn1c(SCC(=O)N(C)C2CCS(=O)(=O)C2)nc2ccccc2c1=O (centres undefined)	0	19*	0
COCCCN=C1NN=C(c2cc(C)n(Cc3ccccc3Cl)c2C)CS1	1	9.1*	0
COc1ccc(CN(C)C[C@H]2Oc3ccc(NC(=O)Nc4ccc(F)cc4)cc3C(=O)N([C@@H](C)CO)C[C@@H]2C)cc1	-4	-1	-1
CC(C)NC(=O)N(C)C[C@@H]1Oc2ccc(NC(=O)C3CC3)cc2C(=O)N([C@@H](C)CO)C[C@@H]1C	3	3	0
C[C@@H]1CN([C@H](C)CO)S(=O)(=O)c2ccc(C#Cc3cccc(F)c3)cc2O[C@H]1CN(C)C	x	-1	0
CO[C@H]1CN(C)C(=O)c2ccc(NC(C)=O)cc2OC[C@@H](C)N(C(=O)c2ccc(F)cc2)C[C@@H]1C	0	-2	0
O=C(Cc1ccccc1)N1CC[C@@H]2[C@@H](CO)Nc3ccc(-c4ccc(F)cc4)cc3[C@@H]21	-1	3	0
CCc1nc(C)cn1S(=O)(=O)c1ccc(Br)cc1	x	-4	0
CC(=NNC(=S)N1CCCCC1)c1ccccn1	2	6	3
CCOC(=O)CN1CC23C=CC(O2)C(C(=O)NCc2ccc(F)cc2)C3C1=O (centres undefined)	x	0	0
CCN(CC)CCCn1c2c(c(SCC(=O)Nc3ccc(F)c(F)c3)nc1=O)CCC2	-1	3	0
COCCSc1ccccc1C(=O)Nc1cc([N+](=O)[O-])ccc1OC	2	18*	0
COc1cccc(-c2ccc([C@H]3[C@@H](C#N)N(C(=O)c4ccccn4)[C@@H]3CO)cc2)c1	0	-3	0
CC(=O)Oc1ccc(N2C(=O)c3cccc4c([N+](=O)[O-])ccc(c34)C2=O)cc1	x	32*	0
C=CCN1C(=O)[C@@]2(O[C@@H](CCn3cc(CCO)nn3)[C@H]([Si](C)(C)c3ccc(OC)cc3)[C@H]2C)c2cc(N3CCOC3=O)ccc21	x	3	x
CCOC(=O)[C@]12CCC=C1N(CCC1=CCCCC1)C(=O)[C@H](CC(=O)NCCc1ccccc1OC)C2	180*	1	0
CO[C@@H]1CN(C)C(=O)c2ccc(NC(C)=O)cc2OC[C@@H](C)N(CCc2ccccc2)C[C@@H]1C	0	1	0
COc1cccc(N2CCN(C(=O)c3ccc(CS(=O)c4ccc(C)cc4)o3)CC2)c1 (centres undefined)	x	9.6*	1
O=c1[nH]c(=O)n(C2C[C@H](O)[C@@H](CO)O2)cc1C(F)(F)F (some centres undefined)	1	2	0
CN(C)C(=O)C[C@@H]1CC[C@@H]2[C@H](COc3ccc(NC(=O)C4CC4)cc3C(=O)N2C)O1	0	-2	0
CC(=O)c1ccccc1NC(=O)CN1C(=O)NC2(CCCCCCC2)C1=O	1	1	-1
C=CC[n+]1c(/C=C2\C=Cc3cc(C)ccc3N2CC)ccc2ccccc21	0	-6	0
CCOc1ccc(C(=O)NNC(=O)CCNC(=O)c2ccc(Br)cc2)cc1OC	0	21*	0
COc1ccc(C#Cc2ccc([C@@H]3[C@@H](CO)N4CCCCN(Cc5ccccc5F)C[C@H]34)cc2)cc1	0	2	0
CC(=O)N[C@@H]1CC[C@H](CCNC(=O)C2CCCCC2)O[C@H]1CO	0	0	1
COCC(=O)N[C@H]1CC[C@@H](CC(=O)NCc2ccc(Cl)cc2)O[C@@H]1CO	0	-1	0
C/C=C/c1cnc2c(c1)C(=O)N([C@H](C)CO)C[C@@H](C)[C@@H](CN(C)Cc1ccccc1)O2	1	-2	0
O=Nc1c(-c2c(O)[nH]c3cc(Br)ccc23)[nH]c2ccccc12	66*	-2	0
COc1ccc(NC(=O)Nc2ccc3c(c2)C(=O)N([C@@H](C)CO)C[C@@H](C)[C@@H](CN(C)S(=O)(=O)c2cccs2)OCCCC[C@H](C)O3)cc1	0	0	0
COc1ccc(CN(C)C[C@H]2Oc3ccc(NC(=O)Nc4ccc(F)cc4)cc3CC(=O)N([C@H](C)CO)C[C@H]2C)cc1	-4	-1	0
